The source of these data is ChEMBL document CHEMBL5030534, “Discovery of Novel Anti-Breast-Cancer Inhibitors by Synergistically Antagonizing Microtubule Polymerization and Aryl Hydrocarbon Receptor Expression” (J Med Chem, 2021).

The nature of data set [1]: Toxicity in BALB/c nude mouse xenografted with human MCF7 cells assessed as effect on kidney at 0.5 to 1 mg/kg, iv administered every 2 days for 21 days by H and E staining based assay. The format is organism-based. The settings on record: in vivo, 504 h, dose 0.5-1 mg/kg, time 21 day. In outline:
(§1)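 Nude mice given 6 × 10⁶ MCF-7 cells subcutaneously on right flank; after 7 days randomized, eight per group. iv dosing every 2 days at 0.5 or 1 mg/kg; vehicle 10% DMSO/5% Tween 80/85% saline; paclitaxel 10 mg/kg and CA-4 20 mg/kg references. Body weight every 2 days; killed after 21 days; organs fixed, paraffin-sectioned, H&E stained.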
For orientation: A xenograft is tissue or cells of one species grown in another, often human tumour cells in immunodeficient mice.

Data set [2] is described as follows: Toxicity in BALB/c nude mouse xenografted with human MCF7 cells assessed as effect on spleen at 0.5 to 1 mg/kg, iv administered every 2 days for 21 days by H and E staining based assay. The format is organism-based. The settings on record: in vivo, 504 h, dose 0.5-1 mg/kg, time 21 day. In outline:
as §1

The test system of data set [3] is MCF7. Briefly: Induction of apoptosis in human MCF7 cells assessed as early apoptotic cells at 2 nM measured after 24 hrs by Annexin V-FITC and PI staining based flow cytometry assay (reference value: 1%). The class given is functional. For orientation: Flow cytometry measures light scatter and fluorescence of single cells or particles in a stream.
Data set [4] has as its system MCF7. Briefly: Induction of apoptosis in human MCF7 cells assessed as viable cells at 2 nM measured after 24 hrs by Annexin V-FITC and PI staining based flow cytometry assay (reference value: 96.5%). The settings on record: read-out: Activity. The format is functional.
Data set [5] concerns MCF7. Briefly: Antitumor activity against human MCF7 cells xenografted in BALB/c nude mouse assessed as reduction in tumor microvessel density at 1 mg/kg, iv administered every 2 days and measured after 21 days by immunohistochemistry analysis. The settings on record: time 21.0 day. The format is functional, organism-based. In outline:
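Same subcutaneous MCF-7 nude-mouse xenografts dosed iv every 2 days for 21 days. Tumors then fixed, paraffin-embedded and sectioned. Apoptotic cells detected by TUNEL fluorescent staining with DNA counterstain; microvessel density measured by anti-CD31 immunohistochemistry.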

In data set [6] the test system is MCF7. Briefly: Induction of apoptosis in human MCF7 cells assessed as early apoptotic cells at 1 nM measured after 24 hrs by Annexin V-FITC and PI staining based flow cytometry assay (reference value: 0.90%). The format is functional.
The test system of data set [7] is MCF7. The data set is described as follows: Induction of apoptosis in human MCF7 cells assessed as early apoptotic cells at 0.5 nM measured after 24 hrs by Annexin V-FITC and PI staining based flow cytometry assay (reference value: 0.90%). The format is functional.
The subject of data set [8] is MCF7. Briefly: Induction of apoptosis in human MCF7 cells assessed as late apoptotic cells at 2 nM measured after 24 hrs by Annexin V-FITC and PI staining based flow cytometry assay (reference value: 1.5%). The class given is functional.
For data set [9], the system named is MCF7. The data set is described as follows: Induction of ROS generation in human MCF7 cells at 2 nM measured after 24 hrs in presence of N-acetylcysteine by DCFH-DA staining based flow cytometric analysis. The format is functional. In a few lines: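 MCF-7 seeded 4 × 10⁵ per well for 24 h, then DMSO or 0.5, 1, 2 nM for 24 h. Loaded with DCFH-DA for 30 min in the dark, resuspended in serum-free medium, DCF fluorescence measured by flow cytometry. For scavenger condition, 2.5 mM N-acetyl-L-cysteine pretreatment, then 2 nM for 24 h. Three runs.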

Data set [10] relates to MCF7. Briefly: Induction of mitochondrial membrane potential loss in human MCF7 cells at 0.5 nM measured after 24 hrs by JC-1 staining based flow cytometry analysis (reference value: 3.01%). The class given is functional.
The subject of data set [11] is MCF7. The data set is described as follows: Induction of mitochondrial membrane potential loss in human MCF7 cells at 1 nM measured after 24 hrs by JC-1 staining based flow cytometry analysis (reference value: 3.01%). The format is functional.
Data set [12] deals with MCF7. Briefly: Antitumor activity against human MCF7 cells xenografted in BALB/c nude mouse assessed as decrease in tumor weight at 1 mg/kg, iv administered every 2 days for 21 days and measured every 2 days. The format is functional. To be noted: time 21 day. More on the design: scale not given: the % may be the effect or the level left. In a few lines:
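MCF-7 cells (6 × 10⁶) injected subcutaneously into right flank of BALB/c nude mice; after 7 days animals randomized, eight per group. Dosing iv every 2 days for 21 days, vehicle 10% DMSO/5% Tween 80/85% saline. Tumor size and body weight recorded every 2 days; tumors excised and weighed at sacrifice.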

Data set [13] concerns MCF7. The data set is described as follows: Induction of apoptosis in human MCF7 cells assessed as viable cells at 2 nM measured after 24 hrs by Annexin V-FITC and PI staining based flow cytometry assay (reference value: 96.8%). The format is functional. To be noted: read-out: Activity.
Data set [14] concerns the target T1, Tubulin (Homo sapiens) (UniProt P68371+Q9H4B7+P0DPH7+P68366+Q13509+Q71U36+P04350+Q3ZCM7+P07437+P68363+Q9BQE3+Q6PEY2+Q13885+Q9BVA1+Q9BUF5). The data set is described as follows: Induction of microtubule damage in human MCF7 cells incubated for 48 hrs by DAPI staining based immunofluorescence assay. The format is cell-based. The settings on record: dose 0.5-4 nM. In outline: (§2)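 Blocked with goat serum for 20 min, probed with anti-β-tubulin for 2 h, fluorescent secondary antibody and DAPI nuclear stain, imaged by laser confocal microscopy.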

Data set [15] deals with MCF7. The data set is described as follows: Induction of apoptosis in human MCF7 cells assessed as decrease in of Bcl-2 protein expression at 1 to 4 nM. To be noted: dose 1-4 nM. The format is functional, cell-based. In a few lines:
(§3)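 MCF-7 seeded 4 × 10⁵ per well for 24 h, then DMSO or compound at 1, 2, 4 nM for 24 h. Lysates protein-normalized to 3 mg/mL by BCA, resolved on 4–20% SDS-PAGE and immunoblotted. Bands quantified relative to β-actin (cell-cycle proteins) or GAPDH (apoptosis proteins); n = 3.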

The test system of data set [16] is MCF7. Briefly: Induction of apoptosis in human MCF7 cells assessed as increase in Bad protein expression at 1 to 4 nM. The format is functional, cell-based. To be noted: dose 1-4 nM. In outline:
as §3

In data set [17] the target is T1, Tubulin (Homo sapiens). Briefly: Induction of microtubule damage in human MCF7 cells at 0.5 nM incubated for 48 hrs by DAPI staining based immunofluorescence assay. The class given is cell-based. In outline:
as §2

For data set [18], the system named is MCF7. The data set is described as follows: Induction of apoptosis in human MCF7 cells assessed as necrotic cells at 0.5 nM measured after 24 hrs by Annexin V-FITC and PI staining based flow cytometry assay (reference value: 0.28%). The format is functional.
A short description of data set [19]: Toxicity in BALB/c nude mouse xenografted with human MCF7 cells assessed as effect on lung at 0.5 to 1 mg/kg, iv administered every 2 days for 21 days by H and E staining based assay. The class given is organism-based. The settings on record: in vivo, 504 h, dose 0.5-1 mg/kg, time 21 day. In a few lines: as §1
The subject of data set [20] is MCF7. Briefly: Induction of apoptosis in human MCF7 cells assessed as increase in cleaved Caspase-3 protein expression at 1 to 4 nM. The settings on record: dose 1-4 nM. The class given is functional, cell-based. In outline:
as §3

Data set [21] relates to MCF7. The data set is described as follows: Induction of apoptosis in human MCF7 cells assessed as increase in Bax protein expression at 1 to 4 nM. The class given is functional, cell-based. The settings on record: dose 1-4 nM. In outline: as §3
Data set [22] addresses T1, Tubulin (Homo sapiens). Briefly: Induction of microtubule depolymerization in human MCF7 cells at 10 uM measured every 5 mins for 60 mins by spectrophotometric method. The format is cell-based. In a few lines: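 Purified tubulin at 2 mg/mL in PEM buffer preincubated on ice with compound or DMSO. PEG added to a final 3 mg/mL, then polymerization followed at 37 °C by absorbance at 350 nm every 5 min for 60 min.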

Data set [23] has as its system MCF7. Briefly: Induction of apoptosis in human MCF7 cells assessed as viable cells at 1 nM measured after 24 hrs by Annexin V-FITC and PI staining based flow cytometry assay (reference value: 96.8%). The class given is functional. To be noted: read-out: Activity.

Each structure is given as a SMILES string. Activity calls are given as the source filed them. The calls are words filed in the database; no cut-off is given here.

Take `Cc1nc(N(C)c2ccc3c(c2)cc(C)n3C)c2ccccc2n1`: the Activity result in [1] is on record as “Non-Toxic”; in data set [2] it was “Non-Toxic”; in data set [3], 6.9%; in data set [6], 6.63%; in data set [7] it was 1.28%; in data set [8], 44.7%. The Activity is 24.7% in data set [9]; 6.49% in data set [10]; 6.49% in [11]; 81.1% in data set [12]; “Dose-Dependent Effect” in data set [14]; 0.52% in data set [18]. Moreover, in data set [19], the Activity entry is reported as “Non-Toxic”. Also, the viability at 0.002 µM in data set [4] stood at 40.1%; in data set [13], 38.3%. In addition, the result in data set [5], in data set [15], in data set [16], in data set [20], in [21] and in data set [22] was Active. Besides, the outcome in [17] was inactive. For the same compound, the viability at 0.001 µM in data set [23] worked out at 61.5%.
